# In PMC3586205 (European journal of pharmacology, 2012):
# Entries after “also recorded” stand apart in the source; their conditions may differ. Read-outs that look alike come from different tables or passages of the source.
# Columns and labels:
# [1] = tested on: tail flick latency in mice; experiment: Tail flick antinociception, mouse test battery; type: in vivo
# In short: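 Baseline tail-flick latency was taken to radiant heat (bright light) before i.v. injection of vehicle (ethanol:Emulphor-620:saline 1:1:18) or test compound. Latency was re-measured 20 min post-injection with a 10 s cutoff. Result expressed as %MPE = [(test−control latency)/(10−control)] × 100, separate groups per dose.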
# [2] = target: T1, human cannabinoid CB1 receptor (Homo sapiens, UniProt P21554); experiment: Cannabinoid CB1 receptor radioligand binding, displacement of [3H]CP55,940
# T1 sequence (P21554 whole entry): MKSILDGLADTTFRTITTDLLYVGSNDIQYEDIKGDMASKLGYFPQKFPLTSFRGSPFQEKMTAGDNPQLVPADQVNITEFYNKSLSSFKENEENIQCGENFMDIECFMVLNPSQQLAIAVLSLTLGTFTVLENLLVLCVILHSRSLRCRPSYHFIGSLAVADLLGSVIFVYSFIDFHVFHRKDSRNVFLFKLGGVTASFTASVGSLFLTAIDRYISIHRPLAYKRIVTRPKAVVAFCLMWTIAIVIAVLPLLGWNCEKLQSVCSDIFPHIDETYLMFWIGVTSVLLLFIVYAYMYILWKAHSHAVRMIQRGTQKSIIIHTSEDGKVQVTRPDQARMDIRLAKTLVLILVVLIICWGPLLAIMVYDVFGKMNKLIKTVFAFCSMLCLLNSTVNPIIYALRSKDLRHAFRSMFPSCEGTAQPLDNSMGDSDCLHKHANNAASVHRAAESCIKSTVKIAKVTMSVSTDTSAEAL
# [3] = tested on: spontaneous activity in mice; experiment: Spontaneous; type: in vivo
# In short: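 Separate groups of mice per dose were injected i.v. with vehicle (ethanol:Emulphor-620:saline 1:1:18) or test compound. Five minutes later each was placed in an activity chamber for 10 min. Total photobeam interruptions were counted and expressed as % inhibition of the vehicle group. ED50s were derived by log-dose linear regression, taking 90% inhibition as maximal.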
# [4] = tested on: rectal temperature in mice; experiment: Rectal temperature, mouse test battery; type: in vivo
# food intake in mice [5] = experiment: Feeding behavior: 1-h food intake after 24-h food deprivation; type: in vivo; details: for decrease in feeding compared to vehicle: 60 min pre-session, significant
# [6] = target: T2, human cannabinoid CB2 receptor (Homo sapiens, UniProt P34972); experiment: Cannabinoid CB2 receptor radioligand binding, displacement of [3H]CP55,940
# T2 sequence (P34972 whole entry): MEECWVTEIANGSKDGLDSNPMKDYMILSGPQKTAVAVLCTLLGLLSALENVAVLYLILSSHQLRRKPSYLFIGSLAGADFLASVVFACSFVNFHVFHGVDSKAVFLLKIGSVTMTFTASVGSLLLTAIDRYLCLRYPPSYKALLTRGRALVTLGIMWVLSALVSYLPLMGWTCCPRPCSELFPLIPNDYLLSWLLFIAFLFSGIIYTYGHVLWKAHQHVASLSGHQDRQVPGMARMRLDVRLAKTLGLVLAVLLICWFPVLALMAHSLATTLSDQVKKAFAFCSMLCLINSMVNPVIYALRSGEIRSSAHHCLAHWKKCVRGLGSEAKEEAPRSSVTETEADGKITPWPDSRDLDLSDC
# In short: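 CHO cells stably expressing human CB2 receptor; membranes made in 50 mM Tris-HCl, 3 mM MgCl2, 1 mM EGTA, pH 7.4. Membrane (10 μg protein) incubated with 1 nM [3H]CP55,940 and varying test compound in 50 mM Tris-HCl pH 7.4, 3 mM MgCl2, 0.2 mM EGTA, 0.5% BSA, 60 min at 30 °C. Non-specific binding was taken with 1 μM unlabeled CP55,940. Bound and free were separated by GF/B filtration with cold Tris-BSA washes, then counted by liquid scintillation.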
# ring immobility in mice = experiment: Ring immobility, mouse test battery; type: in vivo; details: 30 mg/kg i.v.
# [7] = tested on: cannabinoid agonist-like effects in mice; experiment: In vivo test battery; details: doses up to 30 mg/kg (heterodimer 6b i.p.)
# In short: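 Separate groups of mice per dose received test compound in 95% sesame oil/5% dimethylacetamide i.p. Rectal temperature and baseline tail-flick latency were taken before injection. At 40 min mice were put in photobeam activity chambers for 5 min. Tail-flick and temperature were re-measured immediately on removal. Ring immobility was not run.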
# food intake in mice [8] = details: ref Wiley et al., cited from earlier work; for dose (as low as) that suppressed eating: same food intake protocol, 2005
# [9] = target: T2, human cannabinoid CB2 receptor; details: read-out: CB2 Ki (± SEM); displacement of [3H]CP55,940; ref Wiley et al. (2011); cited from earlier work
# [10] = tested on: spontaneous activity in mice; details: 30 mg/kg i.v.; ref Wiley et al. (2011); cited from earlier work
# [11] = tested on: tail flick latency in mice; details: 30 mg/kg i.v.; ref Wiley et al. (2011); cited from earlier work
# [12] = tested on: rectal temperature in mice; details: 30 mg/kg i.v.; ref Wiley et al. (2011); cited from earlier work
# [13] = tested on: cannabinoid agonist-like effects in mice; details: ref Wiley et al. (2011); cited from earlier work
# [14] = target: T1, human cannabinoid CB1 receptor; details: cited from earlier work
# [15] = read-out: CB1 Ki (± SEM), displacement of [3H]CP55,940
# [16] = i.p., doses not stated in text (Fig. 2)
# [17] = read-out: CB1 receptor binding affinity Ki, ref Wiley et al., 2005
# [18] = present study and H.A. Navarro, personal communication
compound,measurement,setting,value
"CC1=CC[C@@H]2[C@@H](C1)c1c(O)cc(C(C)(C)CCCCC(=O)NCCc3ccc(S(N)(=O)=O)cc3)cc1OC2(C)C [Compound O-606, 6-[(6aR,10aR)-1-hydroxy-6,6,9-trimethyl-6a,7,10,10a-tetrahydro-6H-benzo[c]chromen-3-yl]-6-methyl-N-(4-sulfamoyl-phenyethyl)heptanamide]",%MPE tail flick (maximum effect),[1]; 100 mg/kg i.v.,inactive (100)
same,Ki,[2]; [15],29 nM
same,"SA, % inhibition of activity of vehicle control group (maximum effect)",[3]; 100 mg/kg i.v.,60% (100)
same,RT (maximum effect),[4]; 100 mg/kg i.v.,inactive (100)
same,effect on food intake,food intake in mice [5]; [16],failed to affect food intake
"O=C(NN1CCCCC1)c1nn(-c2ccc(Cl)cc2Cl)c2cc(Br)ccc12 [Compound O-1654, 6-bromo-1-(2,4-dichlorophenyl)–N-(piperidin-1-yl)-1H-indazole-3-carboxamide]",Ki,[2],881 nM
same,Ki,[6],1190 nM
same,effect on food intake,food intake in mice [5]; doses up to 100 mg/kg i.p.,did not affect food intake
"CC1=CC[C@@H]2[C@@H](C1)c1c(O)cc(C(C)(C)CCCCCC(=O)NCCc3ccc(S(N)(=O)=O)cc3)cc1OC2(C)C [Compound O-1689, 7-[(6aR,10aR)-1-hydroxy-6,6,9-trimethyl-6a,7,10,10a-tetrahydro-6H-benzo[c]chromen-3-yl]-7-methyl-N-(4-sulfamoylphenethyl]octanamide]",%MPE tail flick (maximum effect),[1]; 30 mg/kg i.v.,inactive (30)
same,Ki,[2],38 nM
same,"SA, % inhibition of activity of vehicle control group (maximum effect)",[3]; 30 mg/kg i.v.,46% (30)
same,effect on food intake,food intake in mice [5]; [16],failed to affect food intake
CC1=CC[C@@H]2[C@@H](C1)c1ccc(CC#CCCCC(=O)NCCc3ccc(S(N)(=O)=O)cc3)cc1OC2(C)C [Compound O-1720],Ki,[2]; [15],921 nM
same,Ki,"[6]; read-out: CB2 Ki (± SEM), displacement of [3H]CP55,940",787 nM
same,decrease in feeding compared to vehicle,food intake in mice [5]; 100 mg/kg i.p.,24%
same,dose that significantly decreased feeding,food intake in mice [5]; i.p.,100 mg/kg
"CCCc1cc(C(=O)NN2CCCCC2)cc(-c2ccc(Cl)cc2Cl)c1-c1ccc(Cl)cc1 [Compound O-1788, 4-(4-chlorophenyl)-3-(2,4-dichlorophenyl)–N-(piperidin-1-yl)-5-propylbenzamide]",%MPE tail flick (maximum effect),[1]; 30 mg/kg i.v.,inactive (30)
same,Ki,[2],166 nM
same,RI (maximum effect),ring immobility in mice,inactive (30)
same,activity in test battery when tested alone,[7],inactive
same,"SA, % inhibition of activity of vehicle control group (maximum effect)",[3]; 30 mg/kg i.v.,inactive (30)
same,"RT, change in rectal temperature (maximum effect)",[4]; 30 mg/kg i.v.,inactive (30)
same,decrease in feeding compared to vehicle,food intake in mice [5]; 56 mg/kg i.p.,56%
"CC1=CCC2C(C1)c1c(O)cc(CC#CCCCNS(C)(=O)=O)cc1OC2(C)C (stereo not drawn) [Compound O-2050, 3-(6′-methane-sulfamidohex-2-yne)-Δ^8-tetrahydrocannabinol]",effect on food intake,"food intake in mice [8]; same procedure, 2011",decrease food intake
same,Ki,[9],0.2 nM
same,"SA, % inhibition of activity of vehicle control group (maximum effect)",[10],69% (30)
same,%MPE tail flick (maximum effect),[11],inactive (30)
same,RT (maximum effect),[12],inactive (30)
same,profile in test battery,[13],did not affect responses in the in vivo test battery
same,Ki,[14]; read-out: CB1 Ki (± SEM),2.5 nM
"Cc1c(C(=O)NN2CCCCC2)nn(-c2ccc(Cl)cc2Cl)c1-c1ccc(CCCCCN=[N+]=[N-])cc1 [Compound O-3257, 5-(4-(5-azidopentyl)phenyl)-1-(2,4-dichlorophenyl)-4-methyl-N-(piperidin-1-yl)-1H-pyrazole-3-carboxamide, reference compound]",dose (as low as) that suppressed eating,food intake in mice [8],1 mg/kg
same,Ki,[14]; [17],2.2 nM
"Cc1c(C(=O)NN2CCCCC2)nn(-c2ccc(Cl)cc2Cl)c1-c1ccc(CCCCC[N+](=O)[O-])cc1 [Compound O-3259, 1-(2,4-dichlor-ophenyl)-4-methyl-5-(4-(5-nitropentyl)phenyl)–N-(piperidin-1-yl)-1H-pyrazole-3-carboxamide, reference compound]",dose (as low as) that suppressed eating,food intake in mice [8],1 mg/kg
same,Ki,[14]; [17],1.2 nM
"Cc1c(C(=O)NCCCCCCCN(C)CCCCCCCNC(=O)c2nn(-c3ccc(Cl)cc3Cl)c(-c3ccc(Cl)cc3)c2C)nn(-c2ccc(Cl)cc2Cl)c1-c1ccc(Cl)cc1 [Heterodimer 6b, N,N′-[(methylimino)diheptane-7,1-diyl]bis[5-(4-chlorophenyl)-1-(2,4-dichlorophenyl)-4-methyl-1H-pyrazole-3-carboxamide]]",activity in test battery when tested alone,[7],inactive
same,effect on food intake,food intake in mice [5]; doses up to 30 mg/kg i.p.,failed to alter food intake
Hemopressin [reference compound],"displacement of [3H]CP55,940 from CB1 receptors",[2]; [18],failed to displace
same,"displacement of [3H]CP55,940 from CB2 receptors",[6]; [18],failed to displace
same,effect on food intake,food intake in mice [5]; doses up to 3 mg/kg i.p.,did not affect food intake; also recorded: did not affect feeding
